# Legend:
# [1] = NIRF imaging and biodistribution in NSCLC subcutaneous tumor mouse model; type: in vivo, BALB/c nude mice; conditions: mouse, in vivo, iv, 10 nmol
# Summary of the method: (§1)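 A549 cells in 100 µL PBS were injected subcutaneously into the left armpit of isoflurane-anaesthetised BALB/c nude mice, and tumours were sized by caliper (V=a2bπ/2). At about 100 mm3, mice (n=3) got the test compound (10 nmol) by tail vein. IVIS imaging ran from 1 h to several days, and tumour-to-background ratio was calculated. At 96 h, organs were excised, imaged, and organ-to-muscle fluorescence ratios averaged over 3 mice.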
# [2] = system: A549 subcutaneous tumors; test: as above; type: in vivo, BALB/c nude mice
# Summary of the method: as §1
# [3] = Water solubility; type: physicochemical; conditions: result in words
# [4] = system: orthotopic LLC pulmonary xenografts; test: Orthotopic pulmonary LLC tumor imaging and boundary analysis; type: in vivo, C57BL/6 mice
# [5] = system: 4T1 lung metastatic nodules; test: Imaging of experimental lung metastasis model; type: in vivo, Balb/c mouse; conditions: iRGD-ZW800 10 nmol, 4 h vs ICG 100 nmol, 24 h; result in words
# Summary of the method: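 Balb/c mice received 4T1 cells by tail vein and were observed weekly. After four weeks, the test compound (10 nmol) was given by tail vein. The chest was opened 4 h later and the lungs were imaged with an intraoperative NIRF imager. Control mice got ICG (100 nmol) and were imaged the same way after 24 h.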
structure (smiles),measurement,setting,value
CC1(C)C(/C=C/C2=C(Oc3ccc(CCC(=O)N[C@H]4CSSC[C@@H](C(=O)O)NC(=O)[C@H](CC(=O)O)NC(=O)[C@@H]5CCCN5C(=O)CNC(=O)[C@H](CCCCN)NC(=O)[C@H](CC(=O)O)NC(=O)CNC(=O)[C@H](CCCNC(=N)N)NC4=O)cc3)C(=C/C=C3/N(CCC[N+](C)(C)C)c4ccc(S(=O)(=O)O)cc4C3(C)C)/CCC2)=[N+](CCC[N+](C)(C)C)c2ccc(S(=O)(=O)O)cc21 [iRGD-ZW800],tissue to tissue ratio at 96 h,[1],16.6
same,peak tumor-to-background ratio (TBRmax),"[2]; 10 nmol per animal via tail vein, peak 96 h after injection, IVIS imaging, n=3",4.3±1.04
same,Fluorescence intensity ratio Sp/M (spleen/muscle),"[2]; ex vivo organs, 96 h after 10 nmol i.v., AVG of 3 mice, SD 0.19",0.85
same,Fluorescence intensity ratio In/M (intestine/muscle),"[2]; ex vivo organs, 96 h after 10 nmol i.v., AVG of 3 mice, SD 0.58",1.43
same,Fluorescence intensity ratio H/M (heart/muscle),"[2]; ex vivo organs, 96 h after 10 nmol i.v., AVG of 3 mice, SD 0.60",1.50
same,Fluorescence intensity ratio Ki/M (kidney/muscle),"[2]; ex vivo organs, 96 h after 10 nmol i.v., AVG of 3 mice, SD 1.64",4.57
same,Fluorescence intensity ratio St/M (stomach/muscle),"[2]; ex vivo organs, 96 h after 10 nmol i.v., AVG of 3 mice, SD 1.85",3.67
same,Fluorescence intensity ratio Li/M (liver/muscle),"[2]; ex vivo organs, 96 h after 10 nmol i.v., AVG of 3 mice, SD 2.55",5.28
same,Fluorescence intensity ratio L/M (lung/muscle),"[2]; ex vivo organs, 96 h after 10 nmol i.v., AVG of 3 mice, SD 2.67",5.01
same,Fluorescence intensity ratio C/M (colon/muscle),"[2]; ex vivo organs, 96 h after 10 nmol i.v., AVG of 3 mice, SD 3.74",6.80
same,imaging window,"[2]; in vivo, 10 nmol tail vein, imaged periodically over 6 days",≥ 6 days
same,water solubility,[3],good water solubility
same,water solubility,[3]; listed as iRGD fluorescent tracer,highly soluble in water
same,ratio of tumor to lung fluorescence intensity,"[4]; 10 nmol tail vein, 24 h, FLI-10B imaging, ImageJ, standard deviation 0.18",2.2
same,tumor background ratios,"[4]; lung tumor imaging in C57BL/6J mice, all ratios",greater than 1.5
same,detection of metastatic lung nodules compared with ICG,[5],superior ability to detect more nodules

# Reference: PMC11384490 (Translational Lung Cancer Research, 2024)
